# The M2OR odorant receptor database
# Assays:
# Details in all cases: stereoisomer not certain
# OR5M3 (Homo sapiens) = target: T1, OR5M3 (Homo sapiens) (UniProt Q8NGP4)
# T1 sequence (whole entry): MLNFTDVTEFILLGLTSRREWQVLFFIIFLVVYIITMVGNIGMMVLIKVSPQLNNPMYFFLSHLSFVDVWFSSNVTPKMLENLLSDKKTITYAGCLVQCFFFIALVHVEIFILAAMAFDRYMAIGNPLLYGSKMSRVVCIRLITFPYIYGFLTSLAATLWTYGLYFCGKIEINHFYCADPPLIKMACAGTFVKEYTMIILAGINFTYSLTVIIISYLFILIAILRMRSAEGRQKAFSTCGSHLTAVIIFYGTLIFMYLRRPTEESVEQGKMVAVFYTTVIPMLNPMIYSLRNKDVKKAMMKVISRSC
# How it was run: (§1)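 Whether a receptor–molecule pair is responsive (active) rests on the original authors' judgment that its measured signal was statistically different from baseline. Pairs without that judgment are non-responsive (inactive). Sources used varied assay methods, commonly transient luciferase assays in mammalian cell lines.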
# OR5M1 T295R M301I = test system: OR5M1 T295R M301I
# How it was run: as §1
# OR5M10 (Homo sapiens) = OR5M10 (Homo sapiens) (UniProt Q6IEU7)
# OR5M10 (Homo sapiens), sequence (Q6IEU7 whole entry): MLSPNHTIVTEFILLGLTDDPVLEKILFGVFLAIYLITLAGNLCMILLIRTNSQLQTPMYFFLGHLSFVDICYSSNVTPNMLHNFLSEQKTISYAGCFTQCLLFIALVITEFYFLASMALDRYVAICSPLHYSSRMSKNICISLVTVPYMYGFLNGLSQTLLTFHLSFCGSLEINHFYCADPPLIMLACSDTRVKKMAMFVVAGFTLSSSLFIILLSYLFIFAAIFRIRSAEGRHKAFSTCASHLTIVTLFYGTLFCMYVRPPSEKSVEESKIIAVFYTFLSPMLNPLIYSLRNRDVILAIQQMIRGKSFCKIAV
# How it was run: as §1
# OR5M11 (Homo sapiens) = OR5M11 (Homo sapiens) (UniProt Q96RB7)
# OR5M11 (Homo sapiens), sequence (Q96RB7 whole entry): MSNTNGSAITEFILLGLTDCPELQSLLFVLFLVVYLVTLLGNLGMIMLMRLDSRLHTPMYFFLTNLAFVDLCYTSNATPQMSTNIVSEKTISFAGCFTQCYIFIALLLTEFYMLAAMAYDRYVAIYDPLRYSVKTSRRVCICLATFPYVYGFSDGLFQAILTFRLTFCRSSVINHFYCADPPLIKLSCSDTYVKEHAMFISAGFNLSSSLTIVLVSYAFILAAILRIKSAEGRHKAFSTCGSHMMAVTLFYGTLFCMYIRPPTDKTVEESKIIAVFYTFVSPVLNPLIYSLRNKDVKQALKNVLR
# How it was run: as §1
# OR5M3 N3Y A156T = test system: OR5M3 N3Y A156T
# How it was run: as §1
# OR5M8 (Homo sapiens) = OR5M8 (Homo sapiens) (UniProt Q8NGP6)
# OR5M8 (Homo sapiens), sequence (Q8NGP6 whole entry): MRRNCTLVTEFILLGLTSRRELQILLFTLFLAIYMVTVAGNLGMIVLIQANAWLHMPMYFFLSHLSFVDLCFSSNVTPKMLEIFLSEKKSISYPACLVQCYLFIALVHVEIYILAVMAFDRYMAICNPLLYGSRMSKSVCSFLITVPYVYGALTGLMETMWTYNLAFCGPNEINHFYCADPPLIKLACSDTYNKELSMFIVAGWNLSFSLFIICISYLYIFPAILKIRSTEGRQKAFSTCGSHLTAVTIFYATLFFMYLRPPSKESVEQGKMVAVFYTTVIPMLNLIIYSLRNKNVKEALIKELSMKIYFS
# How it was run: as §1
# OR5M9 (Homo sapiens) = OR5M9 (Homo sapiens) (UniProt Q8NGP3)
# OR5M9 (Homo sapiens), sequence (Q8NGP3 whole entry): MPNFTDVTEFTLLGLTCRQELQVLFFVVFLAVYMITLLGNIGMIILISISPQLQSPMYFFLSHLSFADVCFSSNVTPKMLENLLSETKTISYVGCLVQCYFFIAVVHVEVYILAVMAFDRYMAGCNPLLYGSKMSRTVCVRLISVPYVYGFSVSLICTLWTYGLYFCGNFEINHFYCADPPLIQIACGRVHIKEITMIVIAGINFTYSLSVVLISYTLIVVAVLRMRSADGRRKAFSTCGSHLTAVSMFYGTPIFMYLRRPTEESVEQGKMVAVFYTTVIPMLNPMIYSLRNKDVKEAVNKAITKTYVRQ
# How it was run: as §1
# OR5MA L2F C311H = test system: OR5MA L2F C311H
# How it was run: as §1
# OR5MA L2F Q54H C311H = test system: OR5MA L2F Q54H C311H
# How it was run: as §1
# OR5P2 (Homo sapiens) = OR5P2 (Homo sapiens) (UniProt Q8WZ92)
# OR5P2 (Homo sapiens), sequence (Q8WZ92 whole entry): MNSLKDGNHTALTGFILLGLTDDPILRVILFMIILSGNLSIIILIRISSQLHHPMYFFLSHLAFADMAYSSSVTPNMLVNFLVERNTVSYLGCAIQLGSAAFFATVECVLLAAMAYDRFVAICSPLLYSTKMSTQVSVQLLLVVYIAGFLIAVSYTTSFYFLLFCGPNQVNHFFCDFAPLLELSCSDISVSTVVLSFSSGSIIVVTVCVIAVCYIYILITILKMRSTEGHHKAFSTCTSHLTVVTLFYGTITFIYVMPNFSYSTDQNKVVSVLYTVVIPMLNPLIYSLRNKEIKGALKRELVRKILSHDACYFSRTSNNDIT
# How it was run: as §1
# 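Note: active if original authors judged signal statistically different from baseline.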
compound,measurement,setting,value
CCOC(=O)Cc1ccccc1,odorant receptor agonist call,OR5M3 (Homo sapiens),inactive
COc1ccc(C=O)cc1,odorant receptor agonist call,OR5M3 (Homo sapiens),inactive
CSSC,odorant receptor agonist call,OR5M3 (Homo sapiens),inactive
O=Cc1ccc2c(c1)OCO2,odorant receptor agonist call,OR5M3 (Homo sapiens),inactive
C=CCSSCC=C,odorant receptor agonist call,OR5M3 (Homo sapiens),inactive
SCc1ccco1,odorant receptor agonist call,OR5M3 (Homo sapiens),inactive
C=CCOC(=O)Cc1ccccc1,odorant receptor agonist call,OR5M1 T295R M301I,inactive
same,odorant receptor agonist call,OR5M10 (Homo sapiens),inactive
same,odorant receptor agonist call,OR5M11 (Homo sapiens),inactive
same,odorant receptor agonist call,OR5M3 (Homo sapiens),inactive
same,odorant receptor agonist call,OR5M3 N3Y A156T,inactive
same,odorant receptor agonist call,OR5M8 (Homo sapiens),inactive
same,odorant receptor agonist call,OR5M9 (Homo sapiens),inactive
same,odorant receptor agonist call,OR5MA L2F C311H,inactive
same,odorant receptor agonist call,OR5MA L2F Q54H C311H,inactive
same,odorant receptor agonist call,OR5P2 (Homo sapiens),inactive
Cc1c([N+](=O)[O-])c(C)c([N+](=O)[O-])c(C(C)(C)C)c1[N+](=O)[O-],odorant receptor agonist call,OR5M10 (Homo sapiens),inactive
same,odorant receptor agonist call,OR5M11 (Homo sapiens),inactive
same,odorant receptor agonist call,OR5M3 (Homo sapiens),inactive
same,odorant receptor agonist call,OR5M8 (Homo sapiens),inactive
same,odorant receptor agonist call,OR5M9 (Homo sapiens),inactive
same,odorant receptor agonist call,OR5P2 (Homo sapiens),inactive
Cc1ccc(O)c(C)c1,odorant receptor agonist call,OR5M3 (Homo sapiens),inactive
Cc1ccccc1O,odorant receptor agonist call,OR5M3 (Homo sapiens),inactive
C=CCc1ccc(OC)cc1,odorant receptor agonist call,OR5M3 (Homo sapiens),inactive
NCC(=O)c1ccccc1,odorant receptor agonist call,OR5M3 (Homo sapiens),inactive
